Test results from paper PMC3367204 (Nucleic Acids Research, 2012).
Converted amounts (≈) assume the structure as drawn. Where two headings read alike, the source gives them in different places.

What was measured:
[1] = target: T1, complex C prepared from E. coli ribosomes (PTase activity) (Escherichia coli, UniProt P60723+P61175); conditions: 4.5 mM Mg^2+ and 150 mM NH4^+; cited from earlier work
[2] = target: complex C (poly(U)-programmed E. coli ribosomes), wild-type (Escherichia coli, UniProt P60723+P61175); format: binding; conditions: for Kd: Wild-type; for Kd / koff: 4.5 mM Mg^2+, 150 mM NH4^+; for koff: read-out: koff,T, Wild-type
[3] = target: T1, complex C prepared from E. coli ribosomes (PTase activity); test: Puromycin reaction; format: biochemical; conditions: 2 μΜ telithromycin, 200 μΜ puromycin, buffer A, 25°C
In short: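 Complex C from E. coli ribosomes reacts with 200 µM puromycin at 25°C in buffer A (100 mM Tris/HCl pH 7.2, 4.5 mM Mg acetate, 150 mM NH4Cl), alone or with 2 µM test compound or 2 µM tylosin. AcPhe-puromycin formation is followed over time. Means of three independent experiments.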

[4] = target: complex C containing ribosomes mutated in ribosomal protein L22: Δ82–84 (Escherichia coli, UniProt P60723+P61175, DEL82-84); test: Kinetics of telithromycin binding to complex C by competition with tylosin; conditions: for Kd: L22: Δ82–84, 4.5 mM Mg^2+, 150 mM NH4^+
[5] = system: E. coli mutant L22: Δ82–84; test: Sensitivity to telithromycin of E. coli cells; format: cell-based; conditions: Escherichia coli, read-out: IC50 (growth inhibition)
In short: (§1)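 Preculture at OD560 0.700 is diluted into LB and grown at 37°C with or without test compound, until the untreated culture reaches OD560 0.700. IC50 is the concentration that lowers OD to halfway between 0.700 and the bottom plateau of the dose curve. Means of three independent experiments.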

E. coli mutant U754A = test: Sensitivity to telithromycin of E. coli cells; format: cell-based; conditions: Escherichia coli, MUTANTU754A, read-out: IC50 (growth inhibition)
In short: as §1

[6] = target: complex C containing ribosomes mutated in ribosomal protein L4: Lys63Glu (Escherichia coli, UniProt P60723+P61175, K63E); test: Kinetics of telithromycin binding to complex C by competition with tylosin; conditions: for Kd: L4: Lys63Glu, 4.5 mM Mg^2+, 150 mM NH4^+
[7] = system: 23S rRNA of complex C prepared from E. coli ribosomes; test: Footprinting; format: binding, Escherichia coli
In short: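 Complex C (10 pmol; 100 nM) is incubated at 25°C in buffer B (50 mM HEPES/KOH pH 7.2, 4.5 mM Mg acetate, 150 mM NH4Cl, 5 mM DTT), optionally with 100 µM spermine. […] Probing uses DMS, kethoxal or CMCT, with 23S rRNA read by primer extension on 6% polyacrylamide/7 M urea gels. Band intensity is normalized to the no-compound control; means of three runs.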

wild-type E. coli cells = test: Sensitivity to telithromycin of E. coli cells; format: cell-based; conditions: Escherichia coli, read-out: IC50 (growth inhibition)
In short: as §1

[8] = system: E. coli mutant L4: Lys63Glu; test: Sensitivity to telithromycin of E. coli cells; format: cell-based; conditions: Escherichia coli, read-out: IC50 (growth inhibition)
In short: as §1

[9] = system: complex C containing ribosomes with mutated 23S rRNA U2609C; test: Kinetics of telithromycin binding to complex C by competition with tylosin; design: species or system Escherichia coli
[10] = target: complex C containing ribosomes with mutated 23S rRNA U754A (Escherichia coli, UniProt P60723+P61175); test: as above; conditions: for Kd: U754A, 4.5 mM Mg^2+, 150 mM NH4^+
E. coli mutant U2609C = test: Sensitivity to telithromycin of E. coli cells; format: cell-based; conditions: Escherichia coli, MUTANTU2609C, read-out: IC50 (growth inhibition)
In short: as §1

[11] = C*T (final site), 4.5 mM Mg^2+ 150 mM NH4^+
[12] = C*T (final site), 4.5 mM Mg^2+ 150 mM NH4^+ 100 μΜ spermine
[13] = CT (initial site, 5 s), 4.5 mM Mg^2+ 150 mM NH4^+
[14] = CT (initial site, 5 s), 4.5 mM Mg^2+ 150 mM NH4^+ 100 μΜ spermine

In the case of `CC[C@H]1OC(=O)C[C@@H](O)[C@H](C)[C@@H](O[C@@H]2O[C@H](C)[C@@H](O[C@H]3C[C@@](C)(O)[C@@H](O)[C@H](C)O3)[C@H](N(C)C)[C@H]2O)[C@@H](CC=O)C[C@@H](C)C(=O)/C=C/C(C)=C/[C@@H]1CO[C@@H]1O[C@H](C)[C@@H](O)[C@@H](OC)[C@H]1OC` [tylosin], the “Inhibition of AcPhe-puromycin synthesis” value [1] is given as “inhibits”.
With `CC[C@H]1OC(=O)[C@H](C)C(=O)[C@H](C)[C@@H](O[C@@H]2O[C@H](C)C[C@H](N(C)C)[C@H]2O)[C@](C)(OC)C[C@@H](C)C(=O)[C@H](C)[C@H]2N(CCCCn3cnc(-c4cccnc4)c3)C(=O)O[C@]12C` [telithromycin] the “Reversal of inactivation of complex C by tylosin” value ([2]; 4 μΜ tylosin, telithromycin >10 μΜ) was “entirely reversed”, the “Decrease of kon,T value by polyamines” value ([2]; 100 μΜ spermine or 50 μΜ spermine and 2 mM spermidine vs no polyamines) was 83% and the Kd ([2]; K*T, 50 μΜ spermine, 2 mM spermidine) was 75.7 ± 8.8 nM. For the same compound, the Kd ([2]; K*T, 100 μΜ spermine) was 91.4 ± 11.2 nM, the Kd ([2]; KT, 50 μΜ spermine, 2 mM spermidine) was 1714 ± 13 nM and the Kd ([2]; KT, 100 μΜ spermine) was 2500 ± 185 nM. For the same compound, the Kd ([2]; KT, initial low-affinity site) was 500 ± 44 nM, the “koff.T lower than the rate constant for drop off (Lovmar et al.)” value ([2]; compared with drop off rate constant of ref 3) was 10 times and the “Increase of KT* value by polyamines” value ([2]; polyamine buffer vs no polyamines) was 10 fold. The “Decrease in the affinity of telithromycin for the initial site by spermine” value ([2]; presence of spermine) was 5 fold, the koff [2] was 0.000137 s⁻¹ and the koff ([2]; 100 μΜ spermine) was 4.83e-05 s⁻¹. For the same compound, the “Inhibition of AcPhe-puromycin synthesis” value [3] was “fails to inhibit”, the Kd ([4]; K*T) was 210 ± 30.9 nM and the Kd ([4]; KT) was 530 ± 42 nM. For the same compound, the “Enhancement in dissociation rate constant koff,T by mutation” value ([4]; L22: Δ82–84 vs wild-type) was “about 4 fold”, the “Increase in overall dissociation constant K*T by mutation” value ([4]; L22: Δ82–84 vs wild-type) was 25 fold and the “Reduction in association rate constant kon,T by mutation” value ([4]; L22: Δ82–84 vs wild-type) was 10 fold. It also gave a koff ([4]; read-out: koff,T) of 0.0005 s⁻¹, an IC50 [5] of 50 ± 6.5 µg/mL (≈ 61.6 µM) and an IC50 (E. coli mutant U754A) of 14.8 ± 2.5 µg/mL (≈ 18.2 µM). For the same compound, the Kd ([6]; K*T) was 12 ± 2.67 nM, the Kd ([6]; KT) was 470 ± 48 nM and the koff ([6]; read-out: koff,T) was 0.000127 s⁻¹. The “Relative reactivity of 23S rRNA residue A752 (ratio to complex C)” value [7, 11] was 0.30 ± 0.02 ^*^, **, the “Relative reactivity of 23S rRNA residue A789 (ratio to complex C)” value [7, 11] was 0.89 ± 0.08 and the “Relative reactivity of 23S rRNA residue A2058 (ratio to complex C)” value [7, 11] was 0.25 ± 0.03 ^*. For the same compound, the “Relative reactivity of 23S rRNA residue A2059 (ratio to complex C)” value [7, 11] was 0.42 ± 0.03 ^*, the “Relative reactivity of 23S rRNA residue A2062 (ratio to complex C)” value [7, 11] was 1.28 ± 0.15 ^* and the “Relative reactivity of 23S rRNA residue C2611 (ratio to complex C)” value [7, 11] was 0.60 ± 0.08 ^*. For the same compound, the “Relative reactivity of 23S rRNA residue G2505 (ratio to complex C)” value [7, 11] was 0.78 ± 0.11 ^*, the “Relative reactivity of 23S rRNA residue U790 (ratio to complex C)” value [7, 11] was 0.85 ± 0.08 ^*^, ** and the “Relative reactivity of 23S rRNA residue U2609 (ratio to complex C)” value [7, 11] was 0.72 ± 0.04 ^*^, **. For the same compound, the “Relative reactivity of 23S rRNA residue A752 (ratio to complex C)” value [7, 12] was 0.87 ± 0.07 ^*, the “Relative reactivity of 23S rRNA residue A789 (ratio to complex C)” value [7, 12] was 0.93 ± 0.08 and the “Relative reactivity of 23S rRNA residue A2058 (ratio to complex C)” value [7, 12] was 0.38 ± 0.02 ^*^, **. For the same compound, the “Relative reactivity of 23S rRNA residue A2059 (ratio to complex C)” value [7, 12] was 0.57 ± 0.03 ^*^, **, the “Relative reactivity of 23S rRNA residue A2062 (ratio to complex C)” value [7, 12] was 1.15 ± 0.14 and the “Relative reactivity of 23S rRNA residue C2611 (ratio to complex C)” value [7, 12] was 0.97 ± 0.05. For the same compound, the “Relative reactivity of 23S rRNA residue G2505 (ratio to complex C)” value [7, 12] was 0.85 ± 0.06 ^*, the “Relative reactivity of 23S rRNA residue U790 (ratio to complex C)” value [7, 12] was 0.93 ± 0.08** and the “Relative reactivity of 23S rRNA residue U2609 (ratio to complex C)” value [7, 12] was 0.90 ± 0.08. The “Relative reactivity of 23S rRNA residue A752 (ratio to complex C)” value [7, 13] was 0.65 ± 0.05, the “Relative reactivity of 23S rRNA residue A789 (ratio to complex C)” value [7, 13] was 0.78 ± 0.07 and the “Relative reactivity of 23S rRNA residue A2058 (ratio to complex C)” value [7, 13] was 0.20 ± 0.02. For the same compound, the “Relative reactivity of 23S rRNA residue A2059 (ratio to complex C)” value [7, 13] was 0.38 ± 0.03, the “Relative reactivity of 23S rRNA residue A2062 (ratio to complex C)” value [7, 13] was 1.33 ± 0.18 and the “Relative reactivity of 23S rRNA residue C2611 (ratio to complex C)” value [7, 13] was 0.60 ± 0.09. For the same compound, the “Relative reactivity of 23S rRNA residue G2505 (ratio to complex C)” value [7, 13] was 0.65 ± 0.09, the “Relative reactivity of 23S rRNA residue U790 (ratio to complex C)” value [7, 13] was 0.60 ± 0.07 and the “Relative reactivity of 23S rRNA residue U2609 (ratio to complex C)” value [7, 13] was 0.95 ± 0.07. For the same compound, the “Relative reactivity of 23S rRNA residue A752 (ratio to complex C)” value [7, 14] was 0.75 ± 0.05, the “Relative reactivity of 23S rRNA residue A789 (ratio to complex C)” value [7, 14] was 0.82 ± 0.08 and the “Relative reactivity of 23S rRNA residue A2058 (ratio to complex C)” value [7, 14] was 0.30 ± 0.01. The “Relative reactivity of 23S rRNA residue A2059 (ratio to complex C)” value [7, 14] was 0.45 ± 0.05, the “Relative reactivity of 23S rRNA residue A2062 (ratio to complex C)” value [7, 14] was 1.20 ± 0.14 and the “Relative reactivity of 23S rRNA residue C2611 (ratio to complex C)” value [7, 14] was 0.98 ± 0.05. For the same compound, the “Relative reactivity of 23S rRNA residue G2505 (ratio to complex C)” value [7, 14] was 0.72 ± 0.07, the “Relative reactivity of 23S rRNA residue U790 (ratio to complex C)” value [7, 14] was 0.70 ± 0.07 and the “Relative reactivity of 23S rRNA residue U2609 (ratio to complex C)” value [7, 14] was 0.97 ± 0.07. For the same compound, the IC50 (wild-type E. coli cells) was 4 ± 0.8 µg/mL (≈ 4.93 µM), the IC50 [8] was 12 ± 2.1 µg/mL (≈ 14.8 µM) and the “Enhancement of overall constant Κ*T by mutation” value ([9]; U2609C vs wild-type) was 20 fold. The “koff,T” value ([9]; U2609C, 4.5 mM Mg^2+, 150 mM NH4^+) was 0.0395 ± 0.0031 min^_1, the Kd ([9]; read-out: K*T, U2609C, 4.5 mM Mg^2+, 150 mM NH4^+) was 148 ± 18.9 nM and the Kd ([9]; read-out: KT, U2609C, 4.5 mM Mg^2+, 150 mM NH4^+) was 536 ± 43 nM. The Kd ([10]; K*T) was 22.6 ± 3.22 nM, the Kd ([10]; KT) was 604 ± 45 nM and the “Effect of mutation on koff,T constant” value ([10]; U754A vs wild-type) was “doubling”. The IC50 (E. coli mutant U2609C) was 41.6 ± 4.3 µg/mL (≈ 51.2 µM).
